Laboratory results as given in ChEMBL document CHEMBL1142211 (Antimicrob Agents Chemother, 2007).
Values after ≈ are worked out from the molar mass of the structure shown. Active and inactive are the calls of the source.

Columns and labels:
[1] = Fraction unbound ligand in mouse plasma at 0.01 to 50 mg/litre; assay type: ADME, cell-free
Method in brief: (§1)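 Mouse plasma protein binding was measured by equilibrium dialysis across cellulose acetate membranes (12,000 to 14,000 MW cutoff). Drug was quantified by HPLC-UV or LCMS. Each concentration was run in duplicate and the mean reported.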

[2] = tested on: Mycobacterium tuberculosis; assay: Bactericidal activity in Mycobacterium tuberculosis H37Rv on day 1; assay type: functional, organism-based
Method in brief: (§2)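 H37Rv broth cultures were incubated with a range of drug concentrations. Viable CFU were counted by plating on Middlebrook 7H11 agar after 1, 7 and 14 days. Bactericidal effect is calculated against the initial inoculum before drug addition, as the mean of triplicates.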

[3] = Ratio of fraction AUC in Mycobacterium tuberculosis infected BALB/c mouse to MIC in Mycobacterium tuberculosis infected BALB/c mouse model at 31 to 50000 mg/kg, po; assay type: functional; settings: dose mg/kg 31-50000
Method in brief: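 Estimated from oral single-ascending-dose PK in uninfected BALB/c mice (gavage, 0.25% CMC suspension; plasma sampled 0.08–50 h, 3 mice/time point; HPLC-UV/LCMS). Total AUC0-∞ was made unbound using a protein-binding fit from mouse-plasma equilibrium dialysis, then divided by broth MIC over 576 h/24 h (SPX: 432 h/24 h). Values were interpolated from dose relationships for dose-fractionation regimens in aerosol-infected mice.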

[4] = AUC(0-infinity) in BALB/c mouse at 5 to 1000 mg/kg, po; assay type: ADME, organism-based; design: dose 5-1000 mg/kg, route oral; settings: plasma
Method in brief: (§3)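 Uninfected mice received single ascending oral gavage doses as suspensions in 0.25% (wt/vol) carboxymethylcellulose at 10 ml/kg. Plasma was taken by retro-orbital puncture from 0.08 to 50 h after dosing, with 3 animals per time point. Drug was measured by HPLC-UV or LCMS, and parameters were derived by noncompartmental analysis.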

[5] = tested on: Mycobacterium tuberculosis; assay: Ratio of fraction Cmax in Mycobacterium tuberculosis infected BALB/c mouse to MIC in Mycobacterium tuberculosis infected BALB/c mouse model at 31 to 50000 mg/kg, po; assay type: functional; settings: dose mg/kg 31-50000
Method in brief: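 Unbound peak plasma level was divided by broth MIC. […] It was converted to free drug by a Boltzman fit of equilibrium-dialysis mouse plasma binding. Values for the fractionated regimens given to aerosol-infected mice were estimated from the dose–fCmax/MIC relationship.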

[6] = tested on: Mycobacterium tuberculosis; assay: Bactericidal activity in Mycobacterium tuberculosis H37Rv on day 14; assay type: functional, organism-based; method in brief: as §2
[7] = Cmax in BALB/c mouse at 5 to 1000 mg/kg, po; assay type: ADME, organism-based; design: dose 5-1000 mg/kg, route oral; settings: in vivo; method in brief: as §3
[8] = tested on: Mycobacterium tuberculosis; assay: Bactericidal activity in Mycobacterium tuberculosis H37Rv on day 7; assay type: functional; method in brief: as §2
[9] = tested on: Mycobacterium tuberculosis; assay: Antimicrobial activity against Mycobacterium tuberculosis H37Rv in 7H9 broth; assay type: functional
Method in brief: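 Broth microdilution against H37Rv over 256 to 0.01 mg/liter. MIC is the lowest concentration with no visible turbidity.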

[10] = tested on: Mycobacterium tuberculosis; assay: Antimicrobial activity against Mycobacterium tuberculosis H37Rv infected in mouse J774A.1 macrophages; assay type: functional
Method in brief: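 J774A.1 macrophages were infected with H37Rv (MOI 1:8, macrophage:bacilli) and exposed to drug at 32 to 0.5 mg/liter for 3 days. Intracellular MIC is the minimal concentration giving a static effect after 3 days. Efficacy is the log10 CFU/ml reduction over the assay period.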

[11] = tested on: Mycobacterium tuberculosis; assay: Reduction of Mycobacterium tuberculosis H37Rv in orally dosed BALB/c mouse lung; assay type: functional
Method in brief: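 BALB/c mice were infected by low-dose aerosol with H37Rv. Oral dosing started 4 weeks later and ran for 4 weeks (3 weeks for one agent), using fractionated regimens with 3 mice per regimen and saline controls. Lungs were homogenized 24 h after the end of treatment and plated on 7H11 agar with 10% ADC at 37°C in 5% CO2 for 3 weeks. The read-out is log10 CFU/lung.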

Mus musculus [12] = assay: Drug level in Mycobacterium tuberculosis infected BALB/c mouse model at 31 to 50000 mg/kg, po; assay type: ADME, organism-based; design: dose 31-50000 mg/kg, route oral; settings: in vivo
[13] = Half life in BALB/c mouse at 5 to 1000 mg/kg, po; assay type: ADME, organism-based; design: dose 5-1000 mg/kg, route oral; settings: in vivo; method in brief: as §3
[14] = tested on: Mycobacterium tuberculosis; assay: Antimicrobial activity against Mycobacterium tuberculosis […] on day 7; assay type: functional; method in brief: as §2
[15] = AUC(0-infinity) in BALB/c mouse at 37.5 to 2400 mg/kg, po; assay type: ADME, organism-based; design: dose 37.5-2400 mg/kg, route oral; settings: plasma; method in brief: as §3
Mus musculus [16] = assay: Drug level in Mycobacterium tuberculosis infected BALB/c mouse model at 225 to 115000 mg/kg, po; assay type: ADME, organism-based; design: dose 225-115000 mg/kg, route oral; settings: in vivo
[17] = Cmax in BALB/c mouse at 37.5 to 2400 mg/kg, po; assay type: ADME, organism-based; design: dose 37.5-2400 mg/kg, route oral; settings: in vivo; method in brief: as §3
[18] = Half life in BALB/c mouse at 37.5 to 2400 mg/kg, po; assay type: ADME, organism-based; design: dose 37.5-2400 mg/kg, route oral; settings: in vivo
[19] = Toxicity in Mycobacterium tuberculosis infected BALB/c mouse model at 225 to 115000 mg/kg, po; assay type: organism-based; design: dose 225-115000 mg/kg, route oral; settings: in vivo
[20] = Ratio of fraction Cmax in Mycobacterium tuberculosis infected BALB/c mouse to MIC in Mycobacterium tuberculosis infected BALB/c mouse model at 225 to 115000 mg/kg, po; assay type: ADME, organism-based; design: dose 225-115000 mg/kg, route oral; settings: in vivo
Method in brief: (§4)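 Free Cmax and free AUC were derived from single-dose mouse plasma PK after conversion to unbound concentrations using each agent's binding equation, then divided by the broth MIC. Values for the fractionation regimens were estimated from the dose relationship.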

[21] = Ratio of fraction AUC in Mycobacterium tuberculosis infected BALB/c mouse to MIC in Mycobacterium tuberculosis infected BALB/c mouse model at 225 to 115000 mg/kg, po; assay type: ADME, organism-based; design: dose 225-115000 mg/kg, route oral; settings: in vivo; method in brief: as §4
[22] = Cmax in BALB/c mouse at 6 to 400 mg/kg, po; assay type: ADME, organism-based; design: dose 6-400 mg/kg, route oral; settings: in vivo; method in brief: as §3
[23] = AUC(0-infinity) in BALB/c mouse at 6 to 400 mg/kg, po; assay type: ADME, organism-based; design: dose 6-400 mg/kg, route oral; settings: plasma; method in brief: as §3
Mus musculus [24] = assay: Drug level in Mycobacterium tuberculosis infected BALB/c mouse model at 38 to 19000 mg/kg, po; assay type: ADME, organism-based; design: dose 38-19000 mg/kg, route oral; settings: in vivo
Plasma = assay: Fraction unbound ligand in mouse plasma at 0.01 to 10 mg/litre; assay type: ADME, cell-free; method in brief: as §1

| Compound | Activity [2] | Activity [6] | Activity [8] | MIC [9] [µg/mL] | MIC [10] [µg/mL] | Log10 cfu [11] | log10CFU/ml [14] | AUC(0-inf) [15] [ng·h/mL] | Cmax [17] [ng/mL] | further results |
| --- | --- | --- | --- | --- | --- | --- | --- | --- | --- | --- |
| C[C@@H]1CN(c2c(F)c(N)c3c(=O)c(C(=O)O)cn(C4CC4)c3c2F)C[C@H](C)N1 [SPARFLOXACIN] | Active | Active | Active | 0.1 (≈ 0.255 µM) | 2 (≈ 5.1 µM) | 1.4 | 3 |  |  | fraction unbound [1]: 0.26; RatioAUC/MIC [3]: 3; AUC(0-inf) [4]: 43000 ng·h/mL; Ratio [5]: 4; Cmax [7]: 750 ng/mL; T>MIC (Mus musculus [12]): 10%; half-life [13]: 9.8 h |
| CC1COc2c(N3CCN(C)CC3)c(F)cc3c(=O)c(C(=O)O)cn1c23 (configuration not stated) [OFLOXACIN] | Active | Active | Active | 0.5 (≈ 1.38 µM) | 2 (≈ 5.53 µM) | 1.5 | 3 | 29000 | 1700 | T>MIC (Mus musculus [16]): 0%; half-life [18]: 4.93 h; LD50 [19]: 3000 mg/kg; Ratio [20]: 1; RatioAUC/MIC [21]: 2 |
| COc1c(N2C[C@@H]3CCCN[C@@H]3C2)c(F)cc2c(=O)c(C(=O)O)cn(C3CC3)c12 [MOXIFLOXACIN] | Active | Active | Active | 0.5 (≈ 1.25 µM) | 1 (≈ 2.49 µM) | 3.2 | 3 |  |  | Cmax [22]: 380 ng/mL; AUC(0-inf) [23]: 25000 ng·h/mL; T>MIC (Mus musculus [24]): 0%; Fu (Plasma): 0.077 |
| O=C(O)c1cn(C2CC2)c2cc(N3CCNCC3)c(F)cc2c1=O [CIPROFLOXACIN] | Active | Active |  | 0.5 (≈ 1.51 µM) | 4 (≈ 12.1 µM) |  | 3 | 29000 | 1200 | log10CFU/ml [8]: 3.2 |
